Measured values published in publication PMC7869823 (Bioorganic & medicinal chemistry, 2020).
Several values for one entry are separate records, joined by “and”; a condition that tells them apart may be missing. Equal values may be shown once.

Tests used:
[1] = biological target: sea urchin NAADP receptor; experiment: Ca2+ release in sea urchin egg homogenates; assay type: biochemical; settings: compared to NAADP
[2] = test system: sea urchin NAADP receptor; experiment: Sub-threshold receptor desensitization in sea urchin egg homogenates; assay type: biochemical; settings: compared to NAADP
How it was run: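 Sea urchin egg homogenates were exposed to increasing sub-threshold concentrations of test compound or NAADP, and time-dependent desensitization was probed by subsequent addition of 1 μM NAADP. Ca2+ release was read as peak fluo-3 fluorescence. IC50 was derived from the concentration-response and compared with that of NAADP.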

[3] = test system: cultured human cells; settings: low concentrations, microinjected; cited from earlier work
[4] = test system: NAADP 23–24 kDa binding protein(s); settings: cited from earlier work

| EC50 relative to NAADP (fold greater / fold less potent as an agonist) [1] | SMILES | decrease in desensitization potency relative to NAADP [2] | Ca2+ release in cultured human cells [3] | photolabeling of NAADP binding protein(s) [4] |
| --- | --- | --- | --- | --- |
| 89 fold and 90 fold | C#Cc1nc2c(N)ncnc2n1[C@@H]1O[C@H](COP(=O)(O)OP(=O)(O)OC[C@H]2O[C@@H]([n+]3cccc(C(=O)[O-])c3)[C@H](O)[C@@H]2O)[C@@H](O)[C@H]1OP(=O)(O)O [Compound 8, 8-Ethynyl-NAADP] | 86 fold and 90 fold | – | – |
| – | C#Cc1nc2c(N)ncnc2n1[C@@H]1O[C@H](COP(=O)(O)OP(=O)(O)OC[C@H]2O[C@@H]([n+]3cc(N=[N+]=[N-])cc(C(=O)[O-])c3)[C@H](O)[C@@H]2O)[C@@H](O)[C@H]1OP(=O)(O)O [Compound 9, 5-N3-8-Ethynyl-NAADP] | – | elicit Ca^2+ release | specifically photolabel NAADP 23–24 kDa binding protein(s) |
